Assay results reported in ChEMBL document CHEMBL1136228 (Bioorg Med Chem Lett, 2003).
pEC50, pKi: −log10 of the molar value. Where “and” joins values, the source holds several entries; their conditions need not be identical. Equal entries are not always repeated. Values belong to the compound of their own block, whether it stands above or below them.

Tests used:
[1] = target: T1, Peroxisome proliferator-activated receptor alpha (Homo sapiens, UniProt Q07869)
T1 sequence (Q07869 whole entry): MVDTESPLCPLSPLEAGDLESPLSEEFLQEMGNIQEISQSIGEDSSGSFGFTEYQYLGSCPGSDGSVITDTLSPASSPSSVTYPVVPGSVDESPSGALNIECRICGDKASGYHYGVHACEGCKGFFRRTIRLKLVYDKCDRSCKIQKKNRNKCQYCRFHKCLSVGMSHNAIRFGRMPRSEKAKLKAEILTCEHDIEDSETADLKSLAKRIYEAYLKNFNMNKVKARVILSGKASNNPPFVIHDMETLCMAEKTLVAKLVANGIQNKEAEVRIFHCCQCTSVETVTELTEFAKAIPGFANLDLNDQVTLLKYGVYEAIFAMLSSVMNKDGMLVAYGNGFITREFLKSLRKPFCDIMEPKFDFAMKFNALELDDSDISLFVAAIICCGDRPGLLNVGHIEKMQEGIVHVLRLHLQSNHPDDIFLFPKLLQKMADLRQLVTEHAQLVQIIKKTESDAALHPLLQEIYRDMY

[2] = target: T1, Peroxisome proliferator-activated receptor alpha; remark: listed apart in the source
[3] = target: T2, Peroxisome proliferator-activated receptor gamma (Homo sapiens, UniProt P37231)
T2 sequence (P37231 whole entry): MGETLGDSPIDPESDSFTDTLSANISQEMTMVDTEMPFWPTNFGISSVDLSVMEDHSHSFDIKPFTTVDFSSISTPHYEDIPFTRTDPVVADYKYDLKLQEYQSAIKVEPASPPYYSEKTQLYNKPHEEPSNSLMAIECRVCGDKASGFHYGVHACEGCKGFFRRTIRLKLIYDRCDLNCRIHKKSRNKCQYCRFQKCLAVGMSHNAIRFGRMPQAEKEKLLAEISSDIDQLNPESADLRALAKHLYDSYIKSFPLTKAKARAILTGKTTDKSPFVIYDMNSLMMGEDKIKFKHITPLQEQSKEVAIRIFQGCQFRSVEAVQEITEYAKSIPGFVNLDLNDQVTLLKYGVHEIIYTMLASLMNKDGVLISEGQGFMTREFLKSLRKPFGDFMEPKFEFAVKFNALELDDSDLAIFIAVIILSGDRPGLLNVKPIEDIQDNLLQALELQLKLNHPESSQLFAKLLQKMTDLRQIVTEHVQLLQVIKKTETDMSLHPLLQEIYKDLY

[4] = target: T2, Peroxisome proliferator-activated receptor gamma; remark: listed apart in the source
[5] = test system: Mus musculus; assay: Fasting plasma glucose level after 10 mg/kg peroral administration in db/db Mouse; type: functional; settings: route oral
In short: (§1)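 db/db (lepr db-3J/lepr db-3J) mice dosed orally once daily for 11 days; fasting plasma glucose measured at day 11. Correction is expressed as mean glucose lowering, as a percentage of the difference between vehicle-treated db/db and lean control mice.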

[6] = test system: Mus musculus; assay: Fasting plasma glucose levels after 30 mg/kg peroral administration in db/db Mouse; type: functional; settings: route oral
In short: as §1

[7] = target: T2, Peroxisome proliferator-activated receptor gamma; assay: Binding affinity towards peroxisome proliferator activated receptor gamma (PPAR gamma): Weakly active
[8] = target: T2, Peroxisome proliferator-activated receptor gamma; assay: Binding affinity towards peroxisome proliferator activated receptor gamma (PPAR gamma); weakly active
[9] = target: T1, Peroxisome proliferator-activated receptor alpha; assay: Binding affinity towards peroxisome proliferator activated receptor alpha (PPAR alpha); weakly active
[10] = test system: Rattus norvegicus; assay: Body weight of Sprague-Dawley rat after 30 mg/kg peroral administration; settings: route oral
[11] = test system: Rattus norvegicus; assay: Total Cholesterol change in Sprague-Dawley rat after 30 mg/kg peroral administration; settings: route oral
[12] = test system: Rattus norvegicus; assay: Heart weight of Sprague-Dawley rat after 30 mg/kg peroral administration; settings: route oral
[13] = test system: Rattus norvegicus; assay: Brown adipose tissue weight in Sprague-Dawley rat after 30 mg/kg peroral administration; settings: route oral
[14] = test system: Mus musculus; assay: Fasting plasma glucose levels after 3 mg/kg peroral administration in db/db Mouse; type: functional; settings: route oral
In short: as §1

[15] = test system: Rattus norvegicus; assay: Triglyceride change in Sprague-Dawley rat after 30 mg/kg peroral administration; settings: route oral
[16] = test system: Mus musculus; assay: Fasting plasma glucose levels after 1 mg/kg peroral administration in db/db Mouse; type: functional; settings: route oral
In short: as §1

[17] = test system: Rattus norvegicus; assay: Body weight of Sprague-Dawley rat after 10 mg/kg peroral administration; settings: route oral
[18] = test system: Rattus norvegicus; assay: Brown adipose tissue weight in Sprague-Dawley rat after 10 mg/kg peroral administration; settings: route oral
[19] = test system: Rattus norvegicus; assay: Heart weight of Sprague-Dawley rat after 10 mg/kg peroral administration; settings: route oral
[20] = test system: Rattus norvegicus; assay: Total Cholesterol change in Sprague-Dawley rat after 10 mg/kg peroral administration; settings: route oral
[21] = test system: Rattus norvegicus; assay: Triglyceride change in Sprague-Dawley rat after 10 mg/kg peroral administration; settings: route oral
[22] = test system: Mus musculus; assay: Fasting plasma glucose levels after 15 mg/kg peroral administration in db/db Mouse; type: functional; settings: route oral
In short: as §1

[23] = test system: Mus musculus; assay: Fasting plasma glucose levels after 5 mg/kg peroral administration in db/db Mouse; type: functional; settings: route oral
In short: as §1

[24] = Bioavailability was determined in rat; type: ADME, organism-based; settings: in vivo
[25] = target: T2, Peroxisome proliferator-activated receptor gamma; assay: Binding affinity towards human peroxisome proliferator activated receptor gamma (PPAR gamma) was determined by HTRF assay; weakly active
[26] = test system: Rattus norvegicus; assay: Heart weight of Sprague-Dawley rat after 150 mg/kg peroral administration; settings: route oral
[27] = test system: Rattus norvegicus; assay: Brown adipose tissue weight in Sprague-Dawley rat after 150 mg/kg peroral administration; settings: route oral
[28] = target: T2, Peroxisome proliferator-activated receptor gamma; assay: Binding affinity towards peroxisome proliferator activated receptor gamma (PPAR gamma); Not active
In short: (§2)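 Scintillation proximity (SPA) radioligand binding assay run at 15 C. The IC50 is converted to an apparent Ki with the Cheng-Prusoff equation.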

[29] = test system: Rattus norvegicus; assay: Total Cholesterol change in Sprague-Dawley rat after 150 mg/kg peroral administration; settings: route oral
[30] = test system: Mus musculus; assay: Fasting plasma glucose levels after 150 mg/kg peroral administration in db/db Mouse; type: functional; settings: route oral
In short: as §1

[31] = target: T1, Peroxisome proliferator-activated receptor alpha; assay: Binding affinity towards human peroxisome proliferator activated receptor alpha (PPAR alpha) by HTRF assay; Weakly active
[32] = test system: Rattus norvegicus; assay: Body weight of Sprague-Dawley rat after 150 mg/kg peroral administration; settings: route oral
[33] = test system: Rattus norvegicus; assay: Triglyceride change in Sprague-Dawley rat after 150 mg/kg peroral administration; settings: route oral
[34] = target: T1, Peroxisome proliferator-activated receptor alpha; assay: Binding affinity towards peroxisome proliferator activated receptor alpha (PPAR alpha); Not active
In short: as §2

[35] = target: T1, Peroxisome proliferator-activated receptor alpha; assay: Binding affinity towards human peroxisome proliferator activated receptor gamma (PPAR alpha) by HTRF assay; Weakly active
[36] = target: T1, Peroxisome proliferator-activated receptor alpha; assay: Binding affinity towards human peroxisome proliferator activated receptor alpha (PPAR alpha) by HTRF assay; Not active

pKi [1]: 6.53
pEC50 [2]: 6.09
pEC50 [3]: 5.42
pKi [4]: 6.01
SMILES: CCCc1c(O)c(C(=O)CC)cc(Cl)c1OC(C(=O)O)c1ccccc1 (configuration not stated)

SMILES: CCCc1cc2c(C(F)(F)F)noc2c(CCC)c1O[C@H](C(=O)O)c1ccccc1
pKi [1]: 7.92
FPG correction [5]: 50%
pEC50 [3]: 6.71
pKi [4]: 6.21

pKi [1]: 6.65
pKi [4]: < 5.00
SMILES: COC(=O)c1cc(C)c(OC(C(=O)O)c2ccccc2)c(C)c1 (configuration not stated)

SMILES: CCCc1c(OC(C(=O)O)c2ccccc2)ccc2c(C(F)(F)F)noc12 (configuration not stated)
pKi [1]: 7.01
pEC50 [2]: 6.08
FPG correction [6]: -5%
Ki [7]: Partially active
pEC50 [3]: 5.34

Ki [8]: Partially active
Ki [9]: Partially active
pEC50 [3]: 5.50
SMILES: CCCc1cc2c(C(F)(F)F)noc2c(CCC)c1O[C@@H](C(=O)O)c1ccccc1

SMILES: CCCc1cc2c(C(F)(F)F)noc2c(CCC)c1OC(C(=O)O)c1ccc(C(F)(F)F)cc1 (configuration not stated)
pKi [1]: 7.74
FPG correction [5]: 83%
Body weight [10]: 318 g
pEC50 [2]: 7.64
Change [11]: -32%
Heart weight [12]: 1.14 g
BAT weight [13]: 0.27 g
FPG correction [14]: 41%
pEC50 [3]: 7.10
pKi [4]: 6.98
Change [15]: -41%
FPG correction [16]: 21%

SMILES: CCCc1cc(C(=O)CC)c(O)c(CCC)c1OC(C(=O)O)c1ccccc1 (configuration not stated)
pKi [1]: 7.09
FPG correction [5]: 42%
Body weight [10]: 294 g
Body weight [17]: 290 g
pEC50 [2]: 7.43
Change [11]: -7%
Heart weight [12]: 1.06 g
BAT weight [13]: 0.34 g
FPG correction [6]: 55%
Ki [7]: Partially active
pEC50 [3]: 5.96
BAT weight [18]: 0.29 g
Change [15]: -8%
Heart weight [19]: 1.11 g
Change [20]: -36%
Change [21]: -64%

SMILES: CCCc1cc2c(C(F)(F)F)noc2c(CCC)c1OC(C(=O)O)c1ccc(CCc2ccccn2)cc1 (configuration not stated)
pKi [1]: 7.19
FPG correction [5]: 75%
pEC50 [2]: 7.55
pEC50 [3]: 6.96
pKi [4]: 6.71

pKi [1]: 7.20
pKi [4]: 5.96
SMILES: CCCc1cc(C(=O)OC)cc(CCC)c1OC(C(=O)O)c1ccccc1 (configuration not stated)

SMILES: CCCc1c(OC(C(=O)O)c2ccccc2)c(Cl)cc2c(CC)noc12 (configuration not stated)
pKi [1]: 7.42
Ki [8]: Partially active
FPG correction [22]: 47%
Body weight [10]: 312 g
pEC50 [2]: 6.79
Change [11]: -9%
FPG correction [23]: 10%
Heart weight [12]: 1.22 g
BAT weight [13]: 0.34 g
pEC50 [3]: 5.95
Change [15]: -11%

pKi [1]: 7.24
pKi [4]: 5.07
SMILES: CCCc1cc(C(=O)OC)cc(Cl)c1OC(C(=O)O)c1ccccc1 (configuration not stated)

SMILES: CCCc1cc2c(C(F)(F)F)noc2c(CCC)c1OC(C(=O)O)c1ccccc1 (configuration not stated)
pKi [1]: 7.43
bioavailability [24]: 11%
Body weight [10]: 276 g
pEC50 [2]: 7.82
Change [11]: -27%
Heart weight [12]: 1.05 g
BAT weight [13]: 0.28 g
FPG correction [6]: 91%
pEC50 [3]: 6.44
pKi [4]: 6.02
Change [15]: -52%

SMILES: CCCc1cc2c(C(F)(F)F)noc2c(CCC)c1OC(C(=O)O)c1ccc(C(C)C)cc1 (configuration not stated)
FPG correction [5]: 61%
FPG correction [14]: 31%

pKi [1]: 7.21
pEC50 [2]: 7.10
pEC50 [3]: 6.25
pKi [4]: 5.57
SMILES: CCCc1cc2c(CC)noc2c(CCC)c1OC(C(=O)O)c1ccccc1 (configuration not stated)

SMILES: CCCc1cc2c(C(F)(F)F)noc2c(CCC)c1OC(C(=O)O)c1ccc(OCc2ccccn2)cc1 (configuration not stated)
pKi [1]: 7.19
Body weight [10]: 297 g
pEC50 [2]: 7.72
Change [11]: -38%
Heart weight [12]: 1.15 g
BAT weight [13]: 0.42 g
FPG correction ([6]; 30 mg/kg): 90% and 51%
pEC50 [3]: 7.33
pKi [4]: 6.57
Change [15]: -47%

pKi [1]: 7.55
pKi [4]: 5.23
SMILES: CCCc1cc(C(=O)OC)cc(C)c1OC(C(=O)O)c1ccccc1 (configuration not stated)

SMILES: CCCc1cc2c(C(F)(F)F)noc2c(CCC)c1OC(C(=O)O)c1ccc(Cl)cc1 (configuration not stated)
pKi [1]: 6.98
FPG correction [5]: 74%
Body weight [10]: 297 g
pEC50 [2]: 8.00
Change [11]: -23%
Heart weight [12]: 1.17 g
BAT weight [13]: 0.22 g
FPG correction [14]: 31%
pEC50 [3]: 6.96
pKi [4]: 6.76
Change [15]: -56%

Ki [8]: Partially active
Ki [9]: Partially active
Ki [25]: Partially active
SMILES: CCCc1c(OC(C(=O)O)c2ccccc2)ccc(C(=O)CC)c1O (configuration not stated)

SMILES: CC(C)(Oc1ccc(C(=O)c2ccc(Cl)cc2)cc1)C(=O)O [FENOFIBRIC ACID]
pKi [1]: 4.46
Heart weight [26]: 1.18 g
BAT weight [27]: 0.33 g
Ki [28]: Not Active
Change [29]: -18%
FPG correction [30]: 17%
Ki [31]: Partially active
Body weight [32]: 308 g
Change [33]: -23%

SMILES: Cc1cccc(Nc2cc(Cl)nc(SCC(=O)O)n2)c1C [PIRINIXIC ACID]
Ki [34]: Not Active
FPG correction [6]: 20%
Ki [28]: Not Active
EC50 [35]: Partially active

SMILES: CN(CCOc1ccc(CC2SC(=O)NC2=O)cc1)c1ccccn1.O=C(O)/C=C\C(=O)O (configuration not stated) [ROSIGLITAZONE MALEATE]
Ki [34]: Not Active
Body weight ([10]; 30 mg/kg): 310 g and 322 g
Change [11]: 1%
BAT weight ([13]; 30 mg/kg): 0.74 g and 0.63 g
Ki [36]: Not Active
